In PMC10242637 (Saudi Pharmaceutical Journal : SPJ, 2023):

How the values were obtained:
[1] = tested on: fibroblasts NCTC cells (clone 929); experiment: Cytotoxicity against mammalian cells; format: cell-based; settings: for SI (Selective Index): ratio between CC50 (NCTC) and IC50 (amastigote - TCA); for CC50: read-out: CC50 NCTC, NCTC cells (clone L929), 48 h, MTT
Method in brief: (§1)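 NCTC clone 929 fibroblasts were seeded at 6 × 10^4 cells/well and exposed to test compound (200 to 1.5 μM, 1:2 dilutions) for 48 h at 37 °C in 5% CO2, with 0.5% v/v DMSO final. Viability was read by MTT at 570 nm, and CC50 was taken from sigmoid dose–response curves. SI = CC50 divided by the amastigote IC50. Two independent runs, each in duplicate.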

[2] = tested on: T. cruzi trypomastigotes (Y strain); experiment: Anti-trypomastigote assay; format: cell-based; settings: Trypanosoma cruzi, 24 h, read-out: IC50 (µM ± SD) T.c.T
Method in brief: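 Y-strain trypomastigotes at 1 × 10^6 cells/well in RPMI 1640 were exposed to test compound (150 to 1.1 μM, 1:2 dilutions) for 24 h at 37 °C in 5% CO2, with 0.5% v/v DMSO final. Resazurin (0.011% v/v) was then added for 24 h and absorbance read at 570 nm. IC50 came from non-linear regression against untreated parasites as 100% viability. Two independent runs, each in duplicate.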

[3] = Cytotoxicity against mammalian cells; format: cell-based; settings: mouse, NCTC clone 929 (L929) fibroblasts
Method in brief: as §1

[4] = Calculation of physicochemical properties and descriptors; settings: 2b over the neutral analogue 2c; from calculated LogS7.4

increase in LogS7.4 value [4] [log unit] | Molecule | SI (Selective Index) [1] | CC50 [1] [µM] | IC50 [2] [µM] | CC50 at 48 h [3] [µM]
 | (2E)-3-(3,4-dihydroxyphenyl)-1-(4-phenylpiperazin-1-yl)prop-2-en-1-one [2d] | 2.8 | 57.2 ± 2 |  | 
 | COc1ccc(C(=O)N2CCN(Cc3ccccc3)CC2)cc1 [1b, (4-Benzylpiperazin-1-yl)(4-methoxyphenyl)methanone] |  |  | > 150 | > 200
 | COc1cc(C(=O)N2CCN(Cc3ccccc3)CC2)ccc1O [1a, (4-Benzylpiperazin-1-yl)(4-hydroxy-3-methoxyphenyl)methanone] | >5.6 |  | > 150 | > 200
 | (3,4-dihydroxyphenyl)-(4-phenylpiperazin-1-yl)methanone [1d] | >5.7 | > 200 |  | 
 | (4-methoxyphenyl)(4-phenylpiperazin-1-yl)methanone [1f] |  | > 200 |  | 
 | (2E)-1-(1-benzylpiperidin-4-yl)-3-(4-methoxyphenyl)prop-2-en-1-one [2c] | >11.2 | > 200 |  | 
 | COc1cc(/C=C/C(=O)N2CCN(Cc3ccccc3)CC2)ccc1O [2a, (2E)-1-(4-benzylpiperazin-1-yl)-3-(4-hydroxy-3-methoxyphenyl)prop-2-en-1-one] |  |  | > 150 | > 200
 | O=C(Cn1ccnc1[N+](=O)[O-])NCc1ccccc1 [BZN, Benznidazole, reference compound] | >40 |  | 12.3 ± 3.3 | > 200
 | O=C(c1ccc(Cl)cc1)N1CCN(Cc2ccccc2)CC1 [1 g, 1‐benzyl‐4‐(4‐chlorobenzoyl)piperazine] |  |  | > 150 | > 200
 | (4-hydroxy-3-methoxyphenyl)(4-phenylpiperazin-1-yl)methanone [1e] |  | > 200 |  | 
 | (2E)-3-(4-hydroxy-3-methoxyphenyl)-1-(4-phenylpiperazin-1-yl)prop-2-en-1-one |  | > 200 |  | 
1.3 | COc1ccc(/C=C/C(=O)N2CCN(Cc3ccccc3)CC2)cc1 [2b, (2E)-1-(4-benzylpiperazin-1-yl)-3-(4-methoxyphenyl) prop-2-en-1-one] | >7 |  | > 150 | > 200
 | COc1ccc(C(=O)N2CCC(Cc3ccccc3)CC2)cc1 [1c, 4-Benzyl-1-(4-methoxybenzoyl)piperidine] |  |  | 65.3 ± 2.3 | > 200
